Results from ChEMBL document CHEMBL1817556, “Substituted lactam and cyclic azahemiacetals modulate Pseudomonas aeruginosa quorum sensing” (Bioorg Med Chem, 2011).

Assays:
[1] = target: 3-(3-hydroxydecanoyloxy)decanoate synthase (Pseudomonas aeruginosa (strain ATCC 15692 / PAO1 / 1C / PRS 101 / LMG12228)) (UniProt Q51559); experiment: Modulation of Pseudomonas aeruginosa lacZ-fused rhlA expressed in Escherichia coli DH5alpha co-expressing Ptac-rhlR assessed as C4-AHL-induced effect at 0.34 mM after 4 hrs by beta-galactosidase assay relative to control
In short: (§1)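 rhl reporter: E. coli DH5α carrying pECP61.5 (Ptac-rhlR, PrhlA-lacZ) was grown overnight in LB with ampicillin (100 μg/ml) only, then diluted to OD600 0.150. It was induced with 1 mM IPTG, and 2 μM C4-HSL plus compound or DMSO were added at OD600 1.0. Cultures were shaken 4 h at 37 °C. β-Galactosidase activity was read in Miller units as % of the solvent sample. Triplicates per biological replicate, at least two repeats; paired two-tailed t-test.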

[2] = target: T1, Acyl-homoserine-lactone synthase (Pseudomonas aeruginosa (strain ATCC 15692 / PAO1 / 1C / PRS 101 / LMG12228)) (UniProt P33883); experiment: Modulation of Pseudomonas aeruginosa lacZ-fused lasI expressed in Escherichia coli DH5alpha co-expressing pBAD-lasR assessed as 3-oxo-C12-AHL-induced effect at 0.17 mM after 3 hrs by beta-galactosidase assay relative to control
T1 sequence (whole entry): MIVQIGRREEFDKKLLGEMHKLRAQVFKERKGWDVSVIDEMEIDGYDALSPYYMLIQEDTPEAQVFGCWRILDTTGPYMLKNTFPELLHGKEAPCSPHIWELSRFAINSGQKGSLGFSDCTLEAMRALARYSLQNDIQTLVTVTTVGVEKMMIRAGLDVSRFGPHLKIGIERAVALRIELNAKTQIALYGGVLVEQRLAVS
In short: (§2)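 E. coli DH5α carrying pSC11 (PlasI-lacZ translational fusion) and pJN105L (PBAD-lasR) was grown overnight in LB with ampicillin (100 μg/ml) and gentamicin (15 μg/ml), then diluted to OD600 0.150. Arabinose (0.2% w/v), 3-oxo-C12-AHL (2 μM) and test compound or DMSO were added. Cultures were shaken 3 h at 37 °C. β-Galactosidase activity was read in Miller units and expressed as % of the solvent sample. Triplicates per biological replicate, repeated at least twice; paired two-tailed t-test.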

[3] = target: 3-(3-hydroxydecanoyloxy)decanoate synthase (Pseudomonas aeruginosa (strain ATCC 15692 / PAO1 / 1C / PRS 101 / LMG12228)) (UniProt Q51559); experiment: Modulation of Pseudomonas aeruginosa lacZ-fused rhlA expressed in Escherichia coli DH5alpha co-expressing Ptac-rhlR assessed as C4-AHL-induced effect at 0.17 mM after 4 hrs by beta-galactosidase assay relative to control; in short: as §1
[4] = target: T1, Acyl-homoserine-lactone synthase (Pseudomonas aeruginosa (strain ATCC 15692 / PAO1 / 1C / PRS 101 / LMG12228)); experiment: Modulation of Pseudomonas aeruginosa lacZ-fused lasI expressed in Escherichia coli DH5alpha co-expressing pBAD-lasR assessed as 3-oxo-C12-AHL-induced effect at 0.34 mM after 3 hrs by beta-galactosidase assay relative to control; in short: as §2
[5] = target: 3-(3-hydroxydecanoyloxy)decanoate synthase (Pseudomonas aeruginosa (strain ATCC 15692 / PAO1 / 1C / PRS 101 / LMG12228)) (UniProt Q51559); experiment: Modulation of Pseudomonas aeruginosa lacZ-fused rhlA expressed in Escherichia coli DH5alpha co-expressing Ptac-rhlR assessed as C4-AHL-induced effect at 0.52 mM after 4 hrs by beta-galactosidase assay relative to control; in short: as §1
[6] = target: T1, Acyl-homoserine-lactone synthase (Pseudomonas aeruginosa (strain ATCC 15692 / PAO1 / 1C / PRS 101 / LMG12228)); experiment: Modulation of Pseudomonas aeruginosa lacZ-fused lasI expressed in Escherichia coli DH5alpha co-expressing pBAD-lasR assessed as 3-oxo-C12-AHL-induced effect at 0.69 mM after 3 hrs by beta-galactosidase assay relative to control; in short: as §2
[7] = target: 3-(3-hydroxydecanoyloxy)decanoate synthase (Pseudomonas aeruginosa (strain ATCC 15692 / PAO1 / 1C / PRS 101 / LMG12228)) (UniProt Q51559); experiment: Modulation of Pseudomonas aeruginosa lacZ-fused rhlA expressed in Escherichia coli DH5alpha co-expressing Ptac-rhlR assessed as C4-AHL-induced effect at 0.69 mM after 4 hrs by beta-galactosidase assay relative to control
In short: (§3)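 E. coli DH5α carrying pECP61.5 (Ptac-rhlR, PrhlA-lacZ), grown overnight in LB with ampicillin 100 μg/ml and diluted to OD600 0.150. At OD600 1.0, 1 mM IPTG, 2 μM C4-HSL and compound or DMSO were added. Cultures were shaken 4 h at 37 °C, then β-galactosidase was read in Miller units. Activity is % of solvent sample, from triplicates per biological replicate, with at least two repeats.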

[8] = target: T1, Acyl-homoserine-lactone synthase (Pseudomonas aeruginosa (strain ATCC 15692 / PAO1 / 1C / PRS 101 / LMG12228)); experiment: Modulation of Pseudomonas aeruginosa lacZ-fused lasI expressed in Escherichia coli DH5alpha co-expressing pBAD-lasR assessed as 3-oxo-C12-AHL-induced effect at 0.52 mM after 3 hrs by beta-galactosidase assay relative to control; in short: as §2
[9] = target: T1, Acyl-homoserine-lactone synthase (Pseudomonas aeruginosa (strain ATCC 15692 / PAO1 / 1C / PRS 101 / LMG12228)); experiment: Modulation of Pseudomonas aeruginosa lacZ-fused lasI expressed in Escherichia coli DH5alpha co-expressing pBAD-lasR at 0.002 mM after 3 hrs by beta-galactosidase assay relative to control; in short: as §2
[10] = target: T1, Acyl-homoserine-lactone synthase (Pseudomonas aeruginosa (strain ATCC 15692 / PAO1 / 1C / PRS 101 / LMG12228)); experiment: Modulation of Pseudomonas aeruginosa lacZ-fused lasI expressed in Escherichia coli DH5alpha co-expressing pBAD-lasR assessed as 3-oxo-C12-AHL-induced effect at 0.58 mM after 3 hrs by beta-galactosidase assay relative to control; in short: as §2
[11] = target: 3-(3-hydroxydecanoyloxy)decanoate synthase (Pseudomonas aeruginosa (strain ATCC 15692 / PAO1 / 1C / PRS 101 / LMG12228)) (UniProt Q51559); experiment: Modulation of Pseudomonas aeruginosa lacZ-fused rhlA expressed in Escherichia coli DH5alpha co-expressing Ptac-rhlR assessed as C4-AHL-induced effect at 0.58 mM after 4 hrs by beta-galactosidase assay relative to control; in short: as §3
[12] = target: 3-(3-hydroxydecanoyloxy)decanoate synthase (Pseudomonas aeruginosa (strain ATCC 15692 / PAO1 / 1C / PRS 101 / LMG12228)) (UniProt Q51559); experiment: Modulation of Pseudomonas aeruginosa lacZ-fused rhlA expressed in Escherichia coli DH5alpha co-expressing Ptac-rhlR assessed as C4-AHL-induced effect at 0.87 mM after 4 hrs by beta-galactosidase assay relative to control; in short: as §3
[13] = target: 3-(3-hydroxydecanoyloxy)decanoate synthase (Pseudomonas aeruginosa (strain ATCC 15692 / PAO1 / 1C / PRS 101 / LMG12228)) (UniProt Q51559); experiment: Modulation of Pseudomonas aeruginosa lacZ-fused rhlA expressed in Escherichia coli DH5alpha co-expressing Ptac-rhlR assessed as C4-AHL-induced effect at 1.16 mM after 4 hrs by beta-galactosidase assay relative to control; in short: as §3
[14] = target: T1, Acyl-homoserine-lactone synthase (Pseudomonas aeruginosa (strain ATCC 15692 / PAO1 / 1C / PRS 101 / LMG12228)); experiment: Modulation of Pseudomonas aeruginosa lacZ-fused lasI expressed in Escherichia coli DH5alpha co-expressing pBAD-lasR assessed as 3-oxo-C12-AHL-induced effect at 0.87 mM after 3 hrs by beta-galactosidase assay relative to control; in short: as §2
[15] = target: T1, Acyl-homoserine-lactone synthase (Pseudomonas aeruginosa (strain ATCC 15692 / PAO1 / 1C / PRS 101 / LMG12228)); experiment: Modulation of Pseudomonas aeruginosa lacZ-fused lasI expressed in Escherichia coli DH5alpha co-expressing pBAD-lasR assessed as 3-oxo-C12-AHL-induced effect at 0.29 mM after 3 hrs by beta-galactosidase assay relative to control; in short: as §2
[16] = target: 3-(3-hydroxydecanoyloxy)decanoate synthase (Pseudomonas aeruginosa (strain ATCC 15692 / PAO1 / 1C / PRS 101 / LMG12228)) (UniProt Q51559); experiment: Modulation of Pseudomonas aeruginosa lacZ-fused rhlA expressed in Escherichia coli DH5alpha co-expressing Ptac-rhlR assessed as C4-AHL-induced effect at 0.29 mM after 4 hrs by beta-galactosidase assay relative to control; in short: as §1
[17] = target: T1, Acyl-homoserine-lactone synthase (Pseudomonas aeruginosa (strain ATCC 15692 / PAO1 / 1C / PRS 101 / LMG12228)); experiment: Modulation of Pseudomonas aeruginosa lacZ-fused lasI expressed in Escherichia coli DH5alpha co-expressing pBAD-lasR assessed as 3-oxo-C12-AHL-induced effect at 1.16 mM after 3 hrs by beta-galactosidase assay relative to control; in short: as §2

`CCCCCCCCCSC[C@H]1NC(O)[C@H](O)[C@@H]1O` (mixture of isomers) showed an Activity [1] of 127%, an Activity [2] of 78% and an Activity [3] of 98%. It also gave an Activity [4] of 78%, an Activity [5] of 116% and an Activity [6] of 53%. For the same molecule, the Activity [7] was 121% and the Activity [8] was 71%.

Molecule `CCCCCCCCCC(=O)CC(=O)N[C@H]1CCOC1=O` has an Activity [9] of 100%.

`CCCSC[C@@H]1CCC(=O)N1` gave an Activity [10] of 72%, an Activity [11] of 118% and an Activity [12] of 104%. The Activity [13] was 108%, the Activity [14] was 51% and the Activity [15] was 90%. For the same molecule, the Activity [16] was 104% and the Activity [17] was 43%.
